Measurements as given in paper PMC2736393 (Biochemistry, 2009).
Substitutions are numbered along the chain they refer to. Numbers in names are those of the source. No end group written: not given here.

Assays:
[1] = Circular dichroism of GRK2 peptides; assay type: physicochemical; conditions: 16 µM peptide in PBS pH 7.0, 4°C
How it was run: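 Far-UV CD spectra recorded at 4°C over 200–280 nm in a 1.0 cm pathlength cuvette (1 nm/min, 4 s response, 1 nm bandwidth). Test peptide was diluted to 16 µM in PBS pH 7.0 with varying trifluoroethanol. Observed ellipticity was converted to molar ellipticity using mean residue weight, path length and concentration. Relative helix content was deduced from these spectra.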

[2] = target: T1, GRK2 (rhodopsin substrate) (Bos taurus, UniProt P21146); experiment: Inhibition of GRK2 phosphorylation of Rho* by GRK peptides; assay type: biochemical; conditions: 1-15 µM rhodopsin, 60 µM peptide; 3 independent experiments
T1 sequence (P21146 1-689): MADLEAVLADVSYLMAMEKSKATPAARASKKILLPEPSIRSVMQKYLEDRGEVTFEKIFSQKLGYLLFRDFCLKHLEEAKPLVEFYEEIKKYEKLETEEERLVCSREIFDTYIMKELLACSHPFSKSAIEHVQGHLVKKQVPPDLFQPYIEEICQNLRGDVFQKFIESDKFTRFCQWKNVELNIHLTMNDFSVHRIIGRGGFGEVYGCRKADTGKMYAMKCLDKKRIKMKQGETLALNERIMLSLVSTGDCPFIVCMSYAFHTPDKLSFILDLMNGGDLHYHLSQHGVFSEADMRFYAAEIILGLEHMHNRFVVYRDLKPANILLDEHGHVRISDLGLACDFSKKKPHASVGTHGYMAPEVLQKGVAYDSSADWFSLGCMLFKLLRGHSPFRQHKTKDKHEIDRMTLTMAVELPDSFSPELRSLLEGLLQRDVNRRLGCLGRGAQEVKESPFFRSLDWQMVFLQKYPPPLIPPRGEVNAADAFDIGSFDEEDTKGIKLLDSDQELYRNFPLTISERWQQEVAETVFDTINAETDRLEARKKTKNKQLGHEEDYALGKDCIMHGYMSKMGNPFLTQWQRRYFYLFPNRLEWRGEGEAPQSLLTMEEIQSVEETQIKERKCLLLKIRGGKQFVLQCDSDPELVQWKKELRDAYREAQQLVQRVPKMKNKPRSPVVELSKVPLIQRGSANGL
How it was run: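 Sf9-expressed, purified GRK2 (20 nM) phosphorylated 1–15 µM light-activated rhodopsin with or without 60 µM test peptide. Products were resolved by SDS-PAGE and autoradiographed, then bands were excised and scintillation-counted. Values are mean ± SD from three experiments.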

GRK2 (β2AR substrate) = target: T2, GRK2 (β2AR substrate) (Bos taurus, UniProt P21146); experiment: Inhibition of GRK2 phosphorylation of β2AR by GRK peptides; assay type: biochemical
T2 sequence (P21146 1-689): T1 sequence (P21146 1-689)

[3] = target: T1, GRK2 (rhodopsin substrate); conditions: cited from earlier work
GPCR = conditions: cited from earlier work
[4] = tested on: β2-adrenergic receptor (β2AR); experiment: Phosphorylation of purified β2AR by purified GRK2 mutants; assay type: biochemical, human; conditions: 50 nM β2AR in mixed micelles, 20 nM GRK2, 10 µM isoproterenol, 0.2 mM ATP, 30°C; 3 experiments
rhodopsin (Rho*) = experiment: Phosphorylation of light-activated rhodopsin; assay type: biochemical; conditions: COS-1 lysates, 2-20 min, 30°C; autoradiography (Fig. 1B)

MADLEAPLADVYSL [Pro peptide]
helix formation ([1]; in solution without TFE (0% TFE)): minimal helical formation in solution
helix formation ([1]; in the presence of TFE (25-50%)): no helix formation was observed

MADLEAVLADVYSL [GRK2 peptide]
Km change [2]: no change in the Km
IC50 (GRK2 (β2AR substrate)): ~50 µM

MELENIVANTLLK [GRK5 peptide, reference compound]
effect on GRK2-mediated phosphorylation of rhodopsin [3]: no effect
effect on GRK2-mediated β2AR phosphorylation (GRK2 (β2AR substrate); 200 µM peptide, 3 experiments (Fig. 4E)): no significant effect

B1: V477D: mutation in the AGC kinase C-tail of GRK2, literature (protein, UniProt P25098 1-689, looked up, variant V477D)
Beta-adrenergic receptor …: MADLEAVLADVSYLMAMEKSKATPAARASKKILLPEPSIRSVMQKYLEDRGEVTFEKIFSQKLGYLLFRDFCLNHLEEARPLVEFYEEIKKYEKLETEEERVARSREIFDSYIMKELLACSHPFSKSATEHVQGHLGKKQVPPDLFQPYIEEICQNLRGDVFQKFIESDKFTRFCQWKNVELNIHLTMNDFSVHRIIGRGGFGEVYGCRKADTGKMYAMKCLDKKRIKMKQGETLALNERIMLSLVSTGDCPFIVCMSYAFHTPDKLSFILDLMNGGDLHYHLSQHGVFSEADMRFYAAEIILGLEHMHNRFVVYRDLKPANILLDEHGHVRISDLGLACDFSKKKPHASVGTHGYMAPEVLQKGVAYDSSADWFSLGCMLFKLLRGHSPFRQHKTKDKHEIDRMTLTMAVELPDSFSPELRSLLEGLLQRDVNRRLGCLGRGAQEVKESPFFRSLDWQMVFLQKYPPPLIPPRGEDNAADAFDIGSFDEEDTKGIKLLDSDQELYRNFPLTISERWQQEVAETVFDTINAETDRLEARKKAKNKQLGHEEDYALGKDCIMHGYMSKMGNPFLTQWQRRYFYLFPNRLEWRGEGEAPQSLLTMEEIQSVEETQIKERKCLLLKIRGGKQFILQCDSDPELVQWKKELRDAYREAQQLVQRVPKMKNKPRSPVVELSKVPLVQRGSANGL
receptor phosphorylation and receptor-mediated activation (GPCR; GRK2 AGC kinase C-tail mutation): defective in receptor phosphorylation and receptor-mediated activation
activity against non-receptor substrates (GPCR): reduced activity against non-receptor substrates

B2: D3K: GRK2 amino terminal point mutant, Asp-3 to lysine (protein)
chain: T1 sequence (P21146 1-689) with D3K
decrease in β2AR phosphorylation activity vs wild-type GRK2 [4]: ~ 60%
ability to phosphorylate Rho* (rhodopsin (Rho*)): completely defective in their ability to phosphorylate Rho*

B3: L4A: GRK2 amino terminal point mutant, Leu-4 to alanine (protein)
chain: T1 sequence (P21146 1-689) with L4A
decrease in β2AR phosphorylation activity vs wild-type GRK2 [4]: 90–95%

B4: D10A: GRK2 amino terminal point mutant (protein)
chain: T1 sequence (P21146 1-689) with D10A
decrease in β2AR phosphorylation activity vs wild-type GRK2 [4]: 90–95%
ability to phosphorylate Rho* (rhodopsin (Rho*)): completely defective in their ability to phosphorylate Rho*
